The source of these data is ChEMBL document CHEMBL2203144, “Synthesis and evaluation of antimicrobial activity of 4H-pyrimido[2,1-b]benzothiazole, pyrazole and benzylidene derivatives of curcumin” (Eur J Med Chem, 2012).

One assay deals with Staphylococcus aureus. In words: Antibacterial activity against Staphylococcus aureus ATCC 11632 after 24 hrs by broth microdilution method. Type of assay: functional. The method in brief:
(§1)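 Microwell broth dilution in brain heart infusion broth (nutrient broth adjusted to pH 7.0). Inoculum from 16 h cultures, adjusted to 0.5 McFarland (1.5 × 10⁸ CFU/mL). 10 µL compound (serial dilutions 20 down to 0.625 or 0.312 µM/mL) plus 10 µL culture added to 150 µL broth. Incubated 24 h at 37 °C. MIC95 is the lowest concentration with no turbidity. Ciprofloxacin reference; inoculum and broth controls.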
(Dilution methods test growth across graded concentrations, often in twofold steps.)

The subject of another assay is Salmonella typhi. In words: Antibacterial activity against Salmonella typhi ATCC 15499 after 24 hrs by broth microdilution method. Format: functional, Salmonella enterica subsp. enterica serovar Typhi. The method in brief:
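Broth microdilution in brain heart infusion broth in microwells. Inoculum was prepared from 16 h cultures adjusted to the 0.5 McFarland standard (1.5 × 10⁸ CFU/mL). Compounds were serially diluted from 20 down to 0.625 µM/mL and added to the broth, followed by the bacterial culture. Plates were incubated 24 h at 37 °C, with optical density read. MIC95 was the lowest concentration giving no turbidity. Inoculum and broth controls were included.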

For another assay, the system named is Pseudomonas aeruginosa. The assay can be described thus: Antibacterial activity against Pseudomonas aeruginosa ATCC 23564 after 24 hrs by broth microdilution method. Format: functional. The method in brief:
as §1

A further assay deals with Escherichia coli. The assay can be described thus: Antibacterial activity against Escherichia coli ATCC 35218 after 24 hrs by broth microdilution method. Type of assay: functional. The method in brief: as §1
The subject of the next assay is Bacillus cereus. The assay can be described thus: Antibacterial activity against Bacillus cereus MTCC 7350 after 24 hrs by broth microdilution method. Type of assay: functional. An outline of the steps: as §1
For the next assay, the system named is Providencia rettgeri. The assay can be described thus: Antibacterial activity against Providencia rettgeri DRDE after 24 hrs by broth microdilution method. Format: functional. An outline of the steps:
as §1

In assay [1] the test system is Aspergillus niger. The assay can be described thus: Antifungal activity against Aspergillus niger after 72 hrs by agar disk diffusion method. Format: functional. The method in brief: (§2)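 Sterile filter-paper discs dipped in the acetone dilutions of compound (20–0.315 µM/mL), then dried to remove acetone. Sabouraud dextrose agar plates spread with 1 mL fungal culture. Discs placed aseptically; one drug-free disc served as growth control; fluconazole reference. Plates incubated upright 72 h at 28 °C. Zone of inhibition measured in mm with a scale.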
In general terms: In agar diffusion tests the substance spreads into inoculated agar from a disc or well.

In assay [2] the test system is Aspergillus fumigatus. In words: Antifungal activity against Aspergillus fumigatus after 72 hrs by agar disk diffusion method. Format: functional. An outline of the steps: as §2
For assay [3], the system named is Aspergillus flavus. In words: Antifungal activity against Aspergillus flavus after 72 hrs by agar disk diffusion method. Type of assay: functional. The method in brief: as §2
The nature of assay [4]: Cytotoxicity against human L123 cells after 48 hrs by MTT assay. Type of assay: cell-based. The method in brief:
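MTT assay. 2×10³ cells per well in MEM + 10% FBS, attached 24 h, then treated at 5, 10, 20, 50 and 100 µM/mL for 48 h; controls received medium with 0.2% DMSO. Duplicate treatments. Cells PBS-washed, given MTT (stock 1 mg/mL) for 4 h at 37 °C. Formazan dissolved in DMSO, read at 590 nm. IC50 is the concentration reducing viability by 50%.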
(In general: Tetrazolium dyes change colour on reduction, which living cells bring about.)

The test system of assay [5] is Aspergillus flavus. The assay can be described thus: Antifungal activity against Aspergillus flavus after 72 hrs by broth dilution method. Type of assay: functional. The method in brief:
(§3)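 Compounds and fluconazole reference were dissolved in acetone at 120 µM/mL and serially diluted to 20–0.315 µM/mL. 10 µL compound plus 10 µL fungal culture broth added to 150 µL Sabouraud dextrose medium per well. Optical density recorded, then incubated 72 h at 28 °C. MIC95 taken from absence of turbidity. Acetone-at-same-dilution solvent control.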

The test system of assay [6] is Aspergillus fumigatus. In words: Antifungal activity against Aspergillus fumigatus after 72 hrs by broth dilution method. Type of assay: functional. An outline of the steps: as §3
The subject of assay [7] is Aspergillus niger. In words: Antifungal activity against Aspergillus niger after 72 hrs by broth dilution method. Format: functional. An outline of the steps: as §3
Where [8] appears, read: Salmonella enterica subsp. enterica serovar Typhi.

The source made the active and inactive calls. The rule behind the calls is not given here. Bounds are passed on as bounds.

For `COc1cc(/C=C/C(=O)C(=Cc2ccccc2O)C(=O)/C=C/c2ccc(O)c(OC)c2)ccc1O`, the MIC95 against Staphylococcus aureus stood at 1.25 uM/ml; against Salmonella typhi it was 5 uM/ml; in the assay with Pseudomonas aeruginosa it was 1.25 uM/ml; against Escherichia coli, 2.5 uM/ml; against Bacillus cereus, 1.25 uM/ml; in the assay on Providencia rettgeri, 1.25 uM/ml. The MIC95 in the assay on Aspergillus fumigatus [6] and in the assay with Aspergillus niger [7] was 2.5 uM/ml each time. The “inhibition zone (IZ)” value in the assay with Aspergillus niger [1] amounted to 17 mm; in the assay with Aspergillus fumigatus [2] it was 20 mm. Besides, the “inhibition zone (IZ)” value in the assay on Aspergillus flavus [3] is “inactive”. The molecule also came in with an IC50 in assay [4] of 50 uM/ml. Besides, the MIC95 result in the assay on Aspergillus flavus [5] was “inactive”.
For the molecule `COc1cc(/C=C/c2cc(/C=C/c3ccc(O)c(OC)c3)n(C(=O)c3ccncc3)n2)ccc1O`, the MIC95 is on record as 1.25 uM/ml against Staphylococcus aureus; 5 uM/ml against Salmonella typhi; 1.25 uM/ml in the assay with Pseudomonas aeruginosa; 2.5 uM/ml with Escherichia coli; 2.5 uM/ml against Aspergillus flavus [5]; 2.5 uM/ml with Aspergillus niger [7]. Also, the MIC95 entry with Bacillus cereus, with Providencia rettgeri and in the assay with Aspergillus fumigatus [6] was “inactive” throughout. Moreover, the “inhibition zone (IZ)” value in the assay with Aspergillus niger [1] turned out to be 18 mm; in the assay on Aspergillus flavus [3], 22 mm. Also, the “inhibition zone (IZ)” value with Aspergillus fumigatus [2] was “inactive”. In assay [4], this molecule had an IC50 greater than 100 uM/ml.
With `O=C(O)c1cn(C2CC2)c2cc(N3CCNCC3)c(F)cc2c1=O` [CIPROFLOXACIN], the MIC95 in the assay on Staphylococcus aureus amounted to 1.25 uM/ml; against Salmonella typhi, 2.5 uM/ml; in the assay on Pseudomonas aeruginosa it was 1.25 uM/ml; in the assay with Escherichia coli, 1.25 uM/ml; against Bacillus cereus, 0.625 uM/ml; with Providencia rettgeri it was 1.25 uM/ml.
For `COc1cc(C=C(C(=O)/C=C/c2ccc(O)c(OC)c2)C(=O)/C=C/c2ccc(O)c(OC)c2)ccc1O`, the MIC95 amounted to 2.5 uM/ml with Staphylococcus aureus; 5 uM/ml in the assay with Salmonella typhi; 2.5 uM/ml with Pseudomonas aeruginosa; 1.25 uM/ml with Bacillus cereus; 2.5 uM/ml in the assay on Providencia rettgeri; 1.25 uM/ml with Aspergillus flavus [5]. In addition, the MIC95 result with Escherichia coli, in the assay on Aspergillus fumigatus [6] and in the assay with Aspergillus niger [7] was “inactive” throughout. For the same molecule, the “inhibition zone (IZ)” value in the assay with Aspergillus niger [1] and in the assay with Aspergillus fumigatus [2] was “inactive” throughout. Further, the “inhibition zone (IZ)” value with Aspergillus flavus [3] is recorded as 20 mm. This molecule also registered an IC50 in assay [4] greater than 100 uM/ml.
As to `COc1cc(/C=C/C(=O)C2=C(/C=C/c3ccc(O)c(OC)c3)N=C3Sc4ccccc4N3C2c2ccccc2)ccc1O` (stereo not drawn), the MIC95 in the assay on Staphylococcus aureus is 20 uM/ml; with Salmonella typhi it was 20 uM/ml; in the assay with Pseudomonas aeruginosa, 10 uM/ml; against Bacillus cereus it was 5 uM/ml; against Providencia rettgeri it was 20 uM/ml. In addition, the MIC95 result with Escherichia coli, with Aspergillus flavus [5], in the assay on Aspergillus fumigatus [6] and with Aspergillus niger [7] was “inactive” throughout. Besides, the “inhibition zone (IZ)” value in the assay with Aspergillus niger [1], in the assay with Aspergillus fumigatus [2] and with Aspergillus flavus [3] was “inactive” each time. Also, the IC50 in [4] is on record as greater than 100 uM/ml.
In the case of `COc1cc(/C=C/C(=O)C2=C(/C=C/c3ccc(O)c(OC)c3)N=C3Sc4ccccc4N3C2c2ccc(O)cc2)ccc1O` (stereo not drawn), the MIC95 is 1.25 uM/ml against Staphylococcus aureus; 20 uM/ml against Salmonella typhi; 10 uM/ml with Pseudomonas aeruginosa; 5 uM/ml against Escherichia coli; 2.5 uM/ml in the assay with Bacillus cereus; 5 uM/ml against Aspergillus fumigatus [6]. For the same molecule, the MIC95 result with Providencia rettgeri, with Aspergillus flavus [5] and in the assay with Aspergillus niger [7] was “inactive” throughout. The “inhibition zone (IZ)” value with Aspergillus niger [1] and in the assay on Aspergillus flavus [3] was “inactive” throughout. For the same molecule, the “inhibition zone (IZ)” value with Aspergillus fumigatus [2] came to 12 mm.
In the case of `COc1cc(/C=C/c2cc(/C=C/c3ccc(O)c(OC)c3)n(C(N)=O)n2)ccc1O`, the MIC95 result in the assay with Staphylococcus aureus, in the assay with Salmonella typhi (setting [8]), with Bacillus cereus and in the assay with Aspergillus flavus [5] was “inactive” throughout. The MIC95 turned out to be 5 uM/ml with Pseudomonas aeruginosa; 2.5 uM/ml with Escherichia coli; 2.5 uM/ml against Providencia rettgeri; 1.25 uM/ml against Aspergillus fumigatus [6]; 5 uM/ml against Aspergillus niger [7]. Moreover, the “inhibition zone (IZ)” value in the assay on Aspergillus niger [1] stood at 15 mm; with Aspergillus fumigatus [2], 20 mm. In the assay with Aspergillus flavus [3], the “inhibition zone (IZ)” value was “inactive”.
Turning to `COc1cc(/C=C/C(=O)C2=C(/C=C/c3ccc(O)c(OC)c3)N=C3Sc4ccccc4N3C2c2ccc(C)cc2)ccc1O` (stereo not drawn), the MIC95 with Staphylococcus aureus is given as 20 uM/ml; against Escherichia coli, 10 uM/ml; against Bacillus cereus, 5 uM/ml; against Providencia rettgeri, 20 uM/ml. Moreover, the MIC95 result with Salmonella typhi (setting [8]), in the assay with Pseudomonas aeruginosa, with Aspergillus flavus [5], with Aspergillus fumigatus [6] and in the assay with Aspergillus niger [7] was “inactive” each time. For the same molecule, the “inhibition zone (IZ)” value with Aspergillus niger [1], with Aspergillus fumigatus [2] and in the assay with Aspergillus flavus [3] was “inactive” throughout.
In the case of `COc1cc(/C=C/C(=O)C(=Cc2ccccc2)C(=O)/C=C/c2ccc(O)c(OC)c2)ccc1O`, the MIC95 in the assay on Staphylococcus aureus is listed as 1.25 uM/ml; in the assay on Salmonella typhi, 2.5 uM/ml; against Escherichia coli, 1.25 uM/ml; against Bacillus cereus, 0.625 uM/ml; in the assay on Providencia rettgeri, 0.625 uM/ml; in the assay with Aspergillus fumigatus [6], 2.5 uM/ml. The MIC95 entry in the assay on Pseudomonas aeruginosa, in the assay on Aspergillus flavus [5] and with Aspergillus niger [7] was “inactive” throughout. For the same molecule, the “inhibition zone (IZ)” value in the assay with Aspergillus niger [1] and with Aspergillus flavus [3] was “inactive” throughout. Moreover, the “inhibition zone (IZ)” value in the assay on Aspergillus fumigatus [2] was 15 mm.
As to `COc1cc(/C=C/C(=O)C2=C(/C=C/c3ccc(O)c(OC)c3)N=C3Sc4ccccc4N3C2c2ccc(O)c(OC)c2)ccc1O` (stereo not drawn), the MIC95 result in the assay with Staphylococcus aureus, with Aspergillus fumigatus [6] and in the assay with Aspergillus niger [7] was “inactive” each time. The MIC95 came out at 10 uM/ml in the assay with Salmonella typhi; 5 uM/ml with Pseudomonas aeruginosa; 10 uM/ml in the assay with Escherichia coli; 2.5 uM/ml against Bacillus cereus; 10 uM/ml with Providencia rettgeri; 12 uM/ml in the assay on Aspergillus flavus [5]. The “inhibition zone (IZ)” value in the assay on Aspergillus niger [1] and with Aspergillus fumigatus [2] was “inactive” throughout. The “inhibition zone (IZ)” value with Aspergillus flavus [3] was determined as 11 mm.
`COc1cc(/C=C/c2cc(/C=C/c3ccc(O)c(OC)c3)n(C(N)=S)n2)ccc1O`: the MIC95 was 1.25 uM/ml in the assay on Staphylococcus aureus; 2.5 uM/ml in the assay with Salmonella typhi; 2.5 uM/ml in the assay on Pseudomonas aeruginosa; 0.625 uM/ml with Bacillus cereus; 1.25 uM/ml against Providencia rettgeri; 1.25 uM/ml against Aspergillus flavus [5]. Moreover, the MIC95 against Aspergillus fumigatus [6] and in the assay on Aspergillus niger [7] was 2.5 uM/ml each time. Further, the MIC95 entry in the assay with Escherichia coli was “inactive”. In addition, the “inhibition zone (IZ)” value is 22 mm in the assay with Aspergillus niger [1], 25 mm in the assay with Aspergillus fumigatus [2] and 20 mm in the assay on Aspergillus flavus [3].
As for `OC(Cn1cncn1)(Cn1cncn1)c1ccc(F)cc1F` [FLUCONAZOLE], the “inhibition zone (IZ)” value is 18 mm with Aspergillus niger [1], 22 mm in the assay with Aspergillus fumigatus [2] and 25 mm in the assay on Aspergillus flavus [3]. Also, the MIC95 against Aspergillus flavus [5] amounted to 1.25 uM/ml; with Aspergillus fumigatus [6] it was 1.25 uM/ml; in the assay with Aspergillus niger [7], 2.5 uM/ml.
Regarding `COc1cc(/C=C/C(=O)CC(=O)/C=C/c2ccc(O)c(OC)c2)ccc1O` [CURCUMIN], the MIC95 is 20 uM/ml with Staphylococcus aureus; 20 uM/ml in the assay with Salmonella typhi; 20 uM/ml with Escherichia coli; 10 uM/ml in the assay on Bacillus cereus; 20 uM/ml with Providencia rettgeri; 20 uM/ml against Aspergillus fumigatus [6]. For the same molecule, the MIC95 in the assay on Aspergillus niger [7] was found to be 20 uM/ml. Further, the MIC95 entry with Pseudomonas aeruginosa and with Aspergillus flavus [5] was “inactive” throughout. In addition, the figures for the “inhibition zone (IZ)” value in the assay with Aspergillus niger [1] and in the assay on Aspergillus fumigatus [2] were 9 mm and 12 mm, respectively. Further, the “inhibition zone (IZ)” value in the assay with Aspergillus flavus [3] is “inactive”.
